Experimental data from the EternaBench riboswitch data.

Test system: MS2 coat protein
Assay: apparent Kd, MS2 coat protein; higher = weaker binding; RNA-MaP array; FMN 200 µM where present
Summary of the method: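 Two titrations, one without ligand and one with constant ligand, were run with SNAP-549-labelled MS2 coat protein from 0.7 or 1.5 nM, doubling to 3 µM. The targets were designs transcribed by stalled E. coli RNA polymerase on Illumina sequencing-chip clusters, in 100 mM Tris-HCl pH 7.5, 80 mM KCl, 4 mM MgCl2, BSA, DTT, yeast tRNA and Tween-20. The apparent Kd is the median of filtered per-cluster binding-curve fits, with green signal normalised to red-channel RNA signal and control-cluster median Fmax.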

[1] = designed as: OFF switch for flavin mononucleotide, no ligand
[2] = ligand present: flavin mononucleotide, designed as: OFF switch for flavin mononucleotide
[3] = designed as: ON switch for flavin mononucleotide, no ligand
[4] = ligand present: flavin mononucleotide, designed as: ON switch for flavin mononucleotide

Sequence	apparent Kd [1] [nM]	apparent Kd [2] [nM]	apparent Kd [3] [nM]	apparent Kd [4] [nM]
UGAGAUGUAGUAGGAUAUCAGGUUACAUGAGGAUCACCCAUGUUAGAUUGGUGGAUAGAUGUUGAUGAGAAGGACUUUUGAGUG	66.7	116	–	–
UGAGCAGAAGGAUAUGCGUAAUGGCCGUGAGGCCUAGAUCUACAUGAGGAUCACCCAUGUAGAAGGUCUGUUCU	15.3	15.2	–	–
UGAGCAUGAGGAUAUACAAGGCGUGCCGUAGCACGAGGUCUACAUGAGGAUCACCCAUGUAGAAGGCAUGUUCU	16.8	36.9	–	–
UGAGCGACCACAGGAUAUACUUGAGAAGACCGAGUAGAAGGGUGGAAGAGCGUGCAGUGACAUGAGGAUCACCCAUGUGGUUGU	–	–	107	98.4
UGAGUGCGUGUUAGGAUAUGGUUUGGUGUUUCGGGCUAGAAGGGACAUGAGGAUCACCCAUGUAACUGGCGGGU	53.3	51	–	–
UGAUAGCACAGAGGAUAUGCGUAGUGUUAUCUCUACAUGAGGAUCACCCAUGUAGAAGGCUGUGCUAUCUAAGUCGGAAACGAC	5.95	9.9	–	–
UGAUAGCACAGAGGAUAUGCGUUGUGUUCUCUCUACAUGAGGAUCACCCAUGUAGAAGGCUGUGCUAUCUAAGUCGGAAACGAU	8.81	36.9	–	–
UGAUAGGACAGAGGAUAUACGGAUAGGAUCUACUAUCAAACAAGUCCUACAUGAGGAUCACCCAUGUAGAAGGCUGUCCUAUCU	16.1	22.2	–	–
UGAUAGGACAGAGGAUAUACGUGCUAGAGAUACUAGCUACAAAUCCUUACAUGAGGAUCACCCAUGUAGAAGGCUGUCCUAUCU	19.3	39.4	–	–
UGAUCCGUGUAGGAUAUCUGUUGGCCGCCGACUGGAGAAGGGCACACAUGAGGAUCACCCAUGUGUGGGCAUAA	17.8	19.6	–	–
UGAUCGAGAGAUCUUAGAUUCUGGUAGGAUAUACAUAAAAUGCGCUUUACAUGAGGAUCACCCAUGUAGAAGGACUAGAGUCUA	7.54	9.8	–	–
UGAUCUAUGUAGAAGGCCCAUAUCUAUAUUUAGGGAGGAUAUACAUGAGGAUCACCCAUGUAUAGAGCGAGUGGACUCGUCACC	18.1	47.3	–	–
UGCAAAAUUGCAACAUGAGGAUCACCCAUGUCUGGGUUGGCCAAGGAUAUGCUUCUAAUCCUAGUGCAGAAGGUGGAAACUCAU	–	–	201	530
UGCCAAGCAGGAUAUGCACGUAAUAACAUGAGGAUCACCCAUGUGACCGAUUUAUAUUCUGCAGAAGGGCUUGGAU	54.9	152	–	–
UGCCGCAACAACACGGCAUCACAUGAGGAUCACCCAUGUUCACAGGAUAUGCGAUAGCCAACGAAGCAGAAGGGUGAUUACUUA	–	–	31.9	215
UGCCUGAGGCAAAGCUUUAGGUAUACAUGAGGAUCACCCAUGUAGGAUAUGGUAGGCUUUGCUUACCAGAAGGACAUGUUAAUU	19.8	54.6	–	–
UGCGUACAAGCAGACAUGAGGAUCACCCAUGUAGUCUUAUGCGAGGAUAUCGGGAAGGAGGAUUCCGAGAAGGUGCGGUGAGCC	–	–	25.4	21.9
UGCGUUUGAGGAUAUACGUAGAAUUAGAUUCAUGUAAAACUACAUGAGGAUCACCCAUGUAGAAGGCAAGCGCU	17.7	79.4	–	–
UGCUGGGAGUCAGGAUAUACGUGGUAUGCUGAGCACAUGAGGAUCACCCAUGUAGAAGGGAUUCCGCGGUGAGAUUCCGAAACA	6.03	6.62	–	–
UGCUGUGUCAGAGGAUAUACGUCAAUAAUCCAUUGCAAAUAGCGAUGGACAUGAGGAUCACCCAUGUAGAAGGCUGUCACAGCA	58.3	242	–	–
UGGAAGAGAAGAGGAUAUCCGUAGAUAACACAUGAGGAUCACCCAUGUAAGAGGGAUAGGUGAUAGGAGAAGGCUUAGAGAGGU	15.2	14.9	–	–
UGGACCGAGCUAUCGGUUGACUCGGAGGAUAUGACAUGAGGAUCACCCAUGUGGGAUCUAAAUUGUCAGAAGGCUGGUUCUGGG	675	229	–	–
UGGAUCAAUACAGGAUAUGGUGACGCACAUGAGGAUCACCCAUGUCCGCAGCGUGCUAAGCACGCCCAGAAGGGUAUUGAUUCG	–	–	722	69.4
UGGAUCAUCGGAGGAUAUCAUGUAAAUACAUGAGGAUCACCCAUGUCGUACGAGAGUACGGAGAUUGAGAAGGCCGAUGAUCCU	–	–	24.6	15.4
UGGCGACAUGAGGAUCACCCAUGUAUUUCCAGUUAAGGAUAUAGGUGCUAGCAACGGCAGCUAGAAGGUGAGAUAA	–	–	42	58
UGGCGCAUGUGAGGAUAUAAUGGGUAGUAACUAUUAGAAGGUACAUGAGGAUCACCCAUGUACUUGGGUUUAUCAGGAACUCCU	7.02	6.7	–	–
UGGGAACGAGGAUAUCGAUGGUGGAACAUGAGGAUCACCCAUGUAUGAGAUAGUGUAGUUCGAGAAGGCGUUAAGU	68.6	33.8	–	–

Sequence	apparent Kd [1] [nM]	apparent Kd [2] [nM]	apparent Kd [3] [nM]	apparent Kd [4] [nM]
UGGGCUACGUGGUCCGCCAGACGUAGAAGGGUCUACAUGAGGAUCACCCAUGUGACCGUUAGUGGACAGGAUAUACGCGGAGUG	8.38	22.8	–	–
UGGGUUACAGGAUAUACAUGAGGAUCACCCAUGUCAUGUUUCGUGGCGGAUAGCUCGAGUAGAAGGGUGCAUCC	50	60.4	–	–
UGGUACAUCGGAGGAUAUCAUGUAGACACAUGAGGAUCACCCAUGUCGAUGGAGACAUCGGAGAUUGAGAAGGCCGAUGUACCU	–	–	503	23.3
UGGUACAUCGGAGGAUAUCAUGUAGAUACAUGAGGAUCACCCAUGUCGUACGAGAGUACGGAGAUUGAGAAGGCCGAUGUACCU	–	–	30.7	16.4
UGGUACAUGGGAGGAUAUCCUCAAGAGACAUGAGGAUCACCCAUGUAUUAUAUGCCUCUUGGCAUGGAGAAGGCCCAUGUACCU	–	–	56.2	55.4
UGGUACAUGGGAGGAUAUGGGUUGAUAACAUGAGGAUCACCCAUGUUAAUGCCGAAAGGCAAGAACUAGAAGGCCCAUGUACCU	–	–	410	30.2
UGGUACUAGGGAGGAUAUGGCAAGAUACAUGAGGAUCACCCAUGUUUAAGAAUGCCGAGAGGCAACUAGAAGGCCCUAGUACCU	–	–	7.75	4.7
UGGUACUAGGGAGGAUAUGGGAAGAUACAUGAGGAUCACCCAUGUUUAACAAUGCCGAGAGGCAACUAGAAGGCCCUAGUACCU	–	–	227	15.5
UGGUACUAGGGAGGAUAUGGGAAGAUACAUGAGGAUCACCCAUGUUUAAGAAUGCCGAGAGGCAACUAGAAGGCCCUAGUUCCU	–	–	390	19.5
UGGUACUAGGGAGGAUAUGGGAAGAUACAUGAGGAUCACCCAUGUUUAAGAAUGCCGAGAGGUAACUAGAAGGCCCUAGUACCU	–	–	455	15.1
UGGUGAAGUGUAGGAUAUGGAGGUGGGUUUUGGCCAGAAGGACAUGAGGAUCACCCAUGUGGUAGAGGGUUGGCGGUGGCCCGU	16	13.7	–	–
UGGUGACGUGUAGGAUAUGGAGGUGGGUUUUGGCCAGAAGGACAUGAGGAUCACCCAUGUGGUAGAGGGUUGGCGGUGGCCCGU	17.7	15.2	–	–
UGGUGUGAAUAGGAUAUGAACUCUGCCAGGAUAUCAGAAGGGUUUACAUGAGGAUCACCCAUGUCAUCCACUGC	18.8	18.9	–	–
UGGUUCAUGGGAGGAUAUGGGAUGAUAACAUGAGGAUCACCCAUGUUAAAGAUGCCGAGAGGCAACUAGAAGGCCCAUGAACCU	–	–	268	61.7
UGGUUGUCAGGAUAUUGGGUUUUUAACUUUAGUUUUAUAUUCGAGAAGGGACAUGAGGAUCACCCAUGUUACGU	32.7	37.6	–	–
UGUAAAAUUGAUCCUGCAAGUACAUGAGGAUCACCCAUGUGCUAGGAUAUCGCGCAGCUAAAGUCCGAGAAGGAGCACAAUGUA	32.3	95.6	–	–
UGUAAGAUGCAGAAGGUGUUAGCUAGAGCUACGACAUGAGGAUCACCCAUGUACUAGAAACAGUACAAGGAUAUGCAUCUUACU	–	–	18	6.53
UGUACCGUUGGAACGCGUCGAGUACAUGAGGAUCACCCAUGUCAGGAUAUGUGGCGAAAGGUAGCACAGAAGGGACAUAGAAGA	32.6	92.3	–	–
UGUACUUAUUUUAAUUAUGAUUUACUAGAAGGUAGAUACAUGAGGAUCACCCAUGUUUAGAGUUCUAAGGAUAUAGAUUUUAUC	–	–	10.3	10.2
UGUAUGUGGGCAGGAUAUACAUGAAUAUAUAUGAUGUAGUAUGAUGUAACAUGAGGAUCACCCAUGUAGAAGGGCCGGUGUAUG	165	214	–	–
UGUCCAUAGCAGAAGGACAUAAAUACAUGACCAAACAUGAGGAUCACCCAUGUAGGAUAUGCUAUGGACUAAGAGCGAAAGCUC	6.6	9.31	–	–
UGUCGGAGCAGAGGAUAUUACAUGAGGAUCACCCAUGUACGAACCAAUAGCUGGAAACAGCAAUGUAAGAAGGCUGCUCCGACA	11.3	79	–	–
UGUCGGAGCAGAGGAUAUUACAUGAGGAUCACCCAUGUAUGAACCAAUAGCUGGAAACAGAAAUGUAAGAAGGCUGCUCCGACA	5.84	21.2	–	–
UGUCGGAGCAGAGGAUAUUACAUGAGGAUCACCCAUGUAUGAACCAAUAGCUGGAAACAGCAAUGGAAGAAGGCUGCUCCGACA	4.99	5.37	–	–
UGUCGGAGCAGAGGAUAUUACAUGAGGAUCACCCAUGUAUGAACCAAUAGCUGGAAACAGCAAUGUAAGAAGGCUGCUCCGACC	12	153	–	–
UGUCGGAGCAGAGGAUAUUACAUGAGGAUCACCCAUGUAUGAACCAAUAGCUGGAAACAGCAAUGUAAGAAGGGUGCUCCGACA	6.09	13.2	–	–
UGUCGGAGCAGAGGAUAUUACAUGAGGAUCACCCAUGUAUGAACCAAUAGCUGGAAACAGCGAUGUAAGAAGGCUGCUCCGACA	10.2	124	–	–
